How the values were obtained:
Leishmania infantum [1] = assay: Antileishmanial activity against antimony-sensitive Leishmania infantum MCAN/BR/2002/BH400 promastigote infected in Swiss mouse peritoneal macrophages after 72 hrs; format: functional, organism-based; settings: MCAN/BR/2002/BH400, 72 h
Summary of the method: (§1)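 Promastigotes of Sb(III)-sensitive and -resistant lines (resistant to Sb(III) up to 2700), maintained at 25 °C, pH 7.0, in α-MEM with 10% heat-inactivated FBS, kanamycin, ampicillin, L-glutamine, hemin and biopterin. Drugs dissolved in DMSO, diluted in α-MEM across a concentration range, final DMSO ≤0.2%.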

Leishmania infantum [2] = assay: Antileishmanial activity against antimony-resistant Leishmania infantum MCAN/BR/2002/BH400 promastigote infected in Swiss mouse peritoneal macrophages after 72 hrs; format: functional, organism-based; settings: MCAN/BR/2002/BH400, 72 h; summary of the method: as §1
Leishmania amazonensis [3] = assay: Antileishmanial activity against antimony-sensitive Leishmania amazonensis MHOM/BR/1989/BA199 promastigote infected in Swiss mouse peritoneal macrophages after 72 hrs; format: functional, organism-based; settings: MHOM/BR/1989/BA199, 72 h; summary of the method: as §1
[4] = Selectivity index, ratio of CC50 for Swiss mouse peritoneal macrophages to IC50 for antimony-sensitive Leishmania amazonensis MHOM/BR/1989/BA199 promastigote; format: functional
Summary of the method: (§2)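 SI = CC50 / IC50. CC50 is from Swiss mouse peritoneal macrophages, read by MTT after lavage and 1 h adherence. […] Promastigotes grown in α-MEM with 10% heat-inactivated FBS, hemin and biopterin, pH 7.0, 25 °C. DMSO ≤0.2% final. Triplicate.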

Leishmania amazonensis [5] = assay: Antileishmanial activity against antimony-resistant Leishmania amazonensis MHOM/BR/1989/BA199 promastigote infected in Swiss mouse peritoneal macrophages after 72 hrs; format: functional, organism-based; settings: MHOM/BR/1989/BA199, 72 h; summary of the method: as §1
Leishmania infantum [6] = assay: Ratio of potassium antimonyl tartrate IC50 to compound IC50 for antimony-sensitive Leishmania infantum MCAN/BR/2002/BH400 promastigote infected in Swiss mouse peritoneal macrophages; format: functional
[7] = Cytotoxicity against Swiss mouse peritoneal macrophages after 24 hrs by MTT assay; format: cell-based, Peritoneal macrophage cell
Summary of the method: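 Macrophages from peritoneal lavage of Swiss mice with cold FBS-free RPMI-1640. Cells seeded at 4.0 × 10⁶/mL, adhered 1 h, non-adherent cells washed off. Compounds were DMSO stocks diluted in medium over a concentration range, final DMSO ≤0.2%. Viability read by MTT (5 mg/mL solution, 4 h further incubation). CC50 taken as the 50% cytotoxic concentration.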

[8] = Selectivity index, ratio of CC50 for Swiss mouse peritoneal macrophages to IC50 for antimony-resistant Leishmania amazonensis MHOM/BR/1989/BA199 promastigote; format: functional
Summary of the method: (§3)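 SI = CC50/IC50. CC50 comes from Swiss mouse peritoneal macrophages, harvested by lavage with cold RPMI-1640 lacking FBS. Cells seeded at 4.0 × 10⁶/mL, allowed to adhere 1 h, then washed free of non-adherent cells. Viability read by MTT (5 mg/mL stock, 4 h).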

[9] = Selectivity index, ratio of CC50 for Swiss mouse peritoneal macrophages to IC50 for antimony-resistant Leishmania infantum MCAN/BR/2002/BH400 promastigote; format: functional; summary of the method: as §3
Leishmania amazonensis [10] = assay: Ratio of potassium antimonyl tartrate IC50 to compound IC50 for antimony-sensitive Leishmania amazonensis MHOM/BR/1989/BA199 promastigote infected in Swiss mouse peritoneal macrophages; format: functional
[11] = Selectivity index, ratio of CC50 for Swiss mouse peritoneal macrophages to IC50 for antimony-sensitive Leishmania infantum MCAN/BR/2002/BH400 promastigote; format: functional; summary of the method: as §2

Structure (SMILES)	IC50 (Leishmania infantum [1])	IC50 (Leishmania infantum [2])	IC50 (Leishmania amazonensis [3])	Ratio CC50/IC50 [4]	IC50 (Leishmania amazonensis [5])	Ratio IC50 (Leishmania infantum [6])	CC50 at 24 h [7]	Ratio CC50/IC50 [8]	Ratio CC50/IC50 [9]	Ratio IC50 (Leishmania amazonensis [10])	Ratio CC50/IC50 [11]
O=C1C=C(n2cc(-c3ccccc3)nn2)C(=O)c2ccccc21	21.6 µM	17.2 µM	16.7 µM	0.61	7.94 µM	2	10.2 µM	1.28	0.59	2.2	0.47
COc1ccc(-c2cn(C3=CC(=O)c4ccccc4C3=O)nn2)cc1	15.8 µM	18.6 µM	34.3 µM	0.49	24.5 µM	2	16.8 µM	0.68	0.9	2.2	1.06
O=C1C=C(n2cc(-c3ccc(Br)cc3)nn2)C(=O)c2ccccc21	17.2 µM	14.1 µM	57.8 µM	0.37	50.1 µM	2	21.4 µM	0.43	1.52	2.2	1.24
Cc1ccc(-c2cn(C3=CC(=O)c4ccccc4C3=O)nn2)cc1	8.8 µM	13.6 µM	21.2 µM	0.71	13.8 µM	2	15.2 µM	1.1	1.12	2.2	1.72

Reference: ChEMBL document CHEMBL2375264, “Potent naphthoquinones against antimony-sensitive and -resistant Leishmania parasites: synthesis of novel α- and nor-α-lapachone-based 1,2,3-triazoles by copper-catalyzed azide-alkyne cycloaddition” (Eur J Med Chem, 2013)
